Experimental data taken from ChEMBL document CHEMBL4689842, “EUbOPEN Chemogenomics Library wave 1” (2021).

Test system: Fibroblast
Assay: Multiplex assay against human fibroblast
Format: toxicity, cell-based
In short: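 Live cells were stained at seeding with Hoechst33342, BioTracker Green Microtubule Cytoskeleton Dye, MitoTracker Red and Annexin V Alexa Fluor 680. Following compound addition, they were imaged on a CQ1 microscope at 37°C and 5% CO2 and gated by CellPathfinder machine learning into Hoechst high-intensity objects or normal cells, with normal cells split into healthy, pyknosed or fragmented nuclei and pyknosed cells into mitotic or apoptotic. Tubulin, mitochondrial-mass and membrane-permeability phenotypes are per cents of healthy-nucleus cells.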

[1] = 12 h, 1 µM, compound concentration 1 uM, replicate 1
[2] = 12 h, 1 µM, compound concentration 1 uM, replicate 2
[3] = 12 h, 10 µM, compound concentration 10 uM, replicate 1
[4] = 12 h, 10 µM, compound concentration 10 uM, replicate 2
[5] = 24 h, 1 µM, compound concentration 1 uM, replicate 1
[6] = 24 h, 1 µM, compound concentration 1 uM, replicate 2
[7] = 24 h, 10 µM, compound concentration 10 uM, replicate 1
[8] = 24 h, 10 µM, compound concentration 10 uM, replicate 2
[9] = 48 h, 1 µM, compound concentration 1 uM, replicate 1
[10] = 48 h, 1 µM, compound concentration 1 uM, replicate 2
[11] = 48 h, 10 µM, compound concentration 10 uM, replicate 1
[12] = 48 h, 10 µM, compound concentration 10 uM, replicate 2

CN1CCCC(n2nc(Cc3ccc(Cl)cc3)c3ccccc3c2=O)CC1.Cl (stereo not given) [AZELASTINE HYDROCHLORIDE]
Population Apoptotic (%) [1]: 47%
Population Fragmented Nuclei (%) [1]: 25%
Population Healthy Nuclei (%) [1]: 50%
Population Hoechst High Intensity Objects (%) [1]: 11%
Population Membrane Permeable-Phenotype (%) [1]: 26%
Population Mitochondria Different-Phenotype (%) [1]: 9%
Population Mitotic Cells (%) [1]: 52%
Population Normal (%) [1]: 88%
Population Pyknosed Nuclei (%) [1]: 23%
Population Tubulin-Different-Phenotype (%) [1]: 65%
Total Cell Count [1]: 92
Population Apoptotic (%) [2]: 25%
Population Fragmented Nuclei (%) [2]: 6%
Population Healthy Nuclei (%) [2]: 84%
Population Membrane Permeable-Phenotype (%) [2]: 7%
Population Mitochondria Different-Phenotype (%) [2]: 57%
Population Mitotic Cells (%) [2]: 75%
Population Pyknosed Nuclei (%) [2]: 8%
Population Tubulin-Different-Phenotype (%) [2]: 68%
Total Cell Count [2]: 51
Population Apoptotic (%) [3]: 74%
Population Fragmented Nuclei (%) [3]: 26%
Population Healthy Nuclei (%) [3]: 38%
Population Hoechst High Intensity Objects (%) [3]: 18%
Population Membrane Permeable-Phenotype (%) [3]: 13%
Population Mitochondria Different-Phenotype (%) [3]: 55%
Population Mitotic Cells (%) [3]: 25%
Population Normal (%) [3]: 81%
Population Pyknosed Nuclei (%) [3]: 34%
Population Tubulin-Different-Phenotype (%) [3]: 93%
Total Cell Count [3]: 138
Population Apoptotic (%) [4]: 57%
Population Fragmented Nuclei (%) [4]: 14%
Population Healthy Nuclei (%) [4]: 70%
Population Hoechst High Intensity Objects (%) [4]: 4%
Population Membrane Permeable-Phenotype (%) [4]: 84%
Population Mitochondria Different-Phenotype (%) [4]: 98%
Population Mitotic Cells (%) [4]: 42%
Population Normal (%) [4]: 95%
Population Pyknosed Nuclei (%) [4]: 15%
Population Tubulin-Different-Phenotype (%) [4]: 100%
Total Cell Count [4]: 96
Population Apoptotic (%) [5]: 40%
Population Fragmented Nuclei (%) [5]: 31%
Population Healthy Nuclei (%) [5]: 42%
Population Hoechst High Intensity Objects (%) [5]: 10%
Population Membrane Permeable-Phenotype (%) [5]: 36%
Population Mitochondria Different-Phenotype (%) [5]: 11%
Population Mitotic Cells (%) [5]: 59%
Population Normal (%) [5]: 89%
Population Pyknosed Nuclei (%) [5]: 25%
Population Tubulin-Different-Phenotype (%) [5]: 66%
Total Cell Count [5]: 95
Population Apoptotic (%) [6]: 50%
Population Fragmented Nuclei (%) [6]: 7%
Population Healthy Nuclei (%) [6]: 76%
Population Hoechst High Intensity Objects (%) [6]: 8%
Population Membrane Permeable-Phenotype (%) [6]: 10%
Population Mitochondria Different-Phenotype (%) [6]: 57%
Population Mitotic Cells (%) [6]: 50%
Population Normal (%) [6]: 91%
Population Pyknosed Nuclei (%) [6]: 15%
Population Tubulin-Different-Phenotype (%) [6]: 50%
Total Cell Count [6]: 57
Population Apoptotic (%) [7]: 84%
Population Fragmented Nuclei (%) [7]: 32%
Population Healthy Nuclei (%) [7]: 53%
Population Hoechst High Intensity Objects (%) [7]: 18%
Population Membrane Permeable-Phenotype (%) [7]: 17%
Population Mitochondria Different-Phenotype (%) [7]: 62%
Population Mitotic Cells (%) [7]: 15%
Population Normal (%) [7]: 81%
Population Pyknosed Nuclei (%) [7]: 14%
Population Tubulin-Different-Phenotype (%) [7]: 90%
Total Cell Count [7]: 161
Population Apoptotic (%) [8]: 95%
Population Fragmented Nuclei (%) [8]: 16%
Population Healthy Nuclei (%) [8]: 58%
Population Hoechst High Intensity Objects (%) [8]: 4%
Population Membrane Permeable-Phenotype (%) [8]: 98%
Population Mitochondria Different-Phenotype (%) [8]: 100%
Population Mitotic Cells (%) [8]: 4%
Population Normal (%) [8]: 95%
Population Pyknosed Nuclei (%) [8]: 25%
Population Tubulin-Different-Phenotype (%) [8]: 100%
Total Cell Count [8]: 96
Population Apoptotic (%) [9]: 58%
Population Fragmented Nuclei (%) [9]: 38%
Population Healthy Nuclei (%) [9]: 41%
Population Hoechst High Intensity Objects (%) [9]: 11%
Population Membrane Permeable-Phenotype (%) [9]: 28%
Population Mitochondria Different-Phenotype (%) [9]: 11%
Population Mitotic Cells (%) [9]: 41%
Population Normal (%) [9]: 88%
Population Pyknosed Nuclei (%) [9]: 20%
Population Tubulin-Different-Phenotype (%) [9]: 54%
Total Cell Count [9]: 95
Population Apoptotic (%) [10]: 75%
Population Fragmented Nuclei (%) [10]: 31%
Population Healthy Nuclei (%) [10]: 61%
Population Hoechst High Intensity Objects (%) [10]: 8%
Population Membrane Permeable-Phenotype (%) [10]: 10%
Population Mitochondria Different-Phenotype (%) [10]: 1%
Population Mitotic Cells (%) [10]: 25%
Population Normal (%) [10]: 91%
Population Pyknosed Nuclei (%) [10]: 7%
Population Tubulin-Different-Phenotype (%) [10]: 73%
Total Cell Count [10]: 123
Population Apoptotic (%) [11]: 90%
Population Fragmented Nuclei (%) [11]: 40%
Population Healthy Nuclei (%) [11]: 52%
Population Hoechst High Intensity Objects (%) [11]: 30%
Population Membrane Permeable-Phenotype (%) [11]: 13%
Population Mitochondria Different-Phenotype (%) [11]: 34%
Population Mitotic Cells (%) [11]: 10%
Population Normal (%) [11]: 69%
Population Pyknosed Nuclei (%) [11]: 6%
Population Tubulin-Different-Phenotype (%) [11]: 84%
Total Cell Count [11]: 207
Population Apoptotic (%) [12]: 66%
Population Fragmented Nuclei (%) [12]: 38%
Population Healthy Nuclei (%) [12]: 57%
Population Hoechst High Intensity Objects (%) [12]: 25%
Population Membrane Permeable-Phenotype (%) [12]: 22%
Population Mitochondria Different-Phenotype (%) [12]: 39%
Population Mitotic Cells (%) [12]: 33%
Population Normal (%) [12]: 74%
Population Pyknosed Nuclei (%) [12]: 3%
Population Tubulin-Different-Phenotype (%) [12]: 88%
Total Cell Count [12]: 253
